Bioassay records (PubChem)
SMARCA2 activ – activators of SMARCA2 function | MG213 cells, MMTV-luciferase reporter, dexamethasone, overnight | activation, % at 9.1 µM | hit rate 1% among 370,000 | AID 652017; in the data active = activation above about 7.8%;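 also: 0% = vehicle wells and 100% = reference activator wells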
MPTP inh – permeability transition pore inhibition; inhibition, % at 10 µM; hit rate 1.4% among 360,000; AID 602449; isolated mouse mitochondria, Ca2+ swelling absorbance, 30 min;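 active = inhibition of 50% or more, scaled per plate between neutral and stimulator controls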;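 also: 0% = DMSO wells given calcium and 100% = 1 mM EGTA wells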
MC4R barr agon – agonists of human melanocortin 4 receptor (MC4R) beta-arrestin; activation, % at 8.9 µM; hit rate 0.98% among 360,000; AID 540308; P32245; U2OS MC4R beta-arrestin complementation, luminescence; percent of melanotan II response, DMSO zero;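 active = activation above a per-plate cutoff, the mean activation of sample wells on that plate plus 3 SD, cut at about 8% in these data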
MC4R antag cAMP – antagonists of human melanocortin 4 receptor (MC4R). MC4R-expressing cells, MTII-stimulated cAMP, LANCE TR-FRET. inhibition, % at 6.5 µM. hit rate 0.48% among 360,000. AID 540295;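 active = inhibition above its plate's cutoff, the mean of tested wells on that plate plus 3 SD, cut at about 29% in these data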;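 also: 0% = Melanotan II alone and 100% = Melanotan II plus saturating MCL0020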
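Assay system: U2OS cells stably expressing human melanocortin 4 receptor (MC4R) / Dosing: 6.5 µM / Timing: compound 30 min, challenge 1 h, detection 1 h / Measured by: Eu-cAMP/anti-cAMP TR-FRET, emission 671 nm / Replicates: singlicate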
ATG4B inh – ATG4B (human) cysteine protease inhibition | ATG4B cleavage of LC3-PLA2, NBD-HPC fluorescence, 1 h | hit rate 0.51% among 340,000 | AID 504462 | inhibition, % at 8.33 µM; in the data active = inhibition above about 40%
Target sequence (Q9Y4P1 whole entry, looked up): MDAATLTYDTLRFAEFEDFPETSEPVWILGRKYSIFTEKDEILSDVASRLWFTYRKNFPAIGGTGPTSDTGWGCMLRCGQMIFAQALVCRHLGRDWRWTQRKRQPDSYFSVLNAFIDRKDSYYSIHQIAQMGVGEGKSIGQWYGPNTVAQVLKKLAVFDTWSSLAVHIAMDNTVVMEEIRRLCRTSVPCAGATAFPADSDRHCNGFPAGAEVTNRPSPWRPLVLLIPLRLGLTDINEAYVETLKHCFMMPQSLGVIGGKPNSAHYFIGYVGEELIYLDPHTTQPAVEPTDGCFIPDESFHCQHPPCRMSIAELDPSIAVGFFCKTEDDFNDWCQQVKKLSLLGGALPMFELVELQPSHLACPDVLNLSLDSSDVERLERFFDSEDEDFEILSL
cAMP nonselect – counter-screen for MC4R antagonists: nonselective cAMP signaling inhibitors. AID 602193. shares compounds with MC4R antag cAMP. inhibition, % at 6.5 µM. parental U2OS, forskolin cAMP, LANCE TR-FRET. hit rate 26% among 1,600;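 active = mean inhibition over triplicates above the low-control well mean plus 3 SD, set per campaign, cut at about 13% in these data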;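 also: signal is single emission at 671 nm which falls as cellular cAMP rises; 0% = forskolin-stimulated wells and 100% = buffer without forskolin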
MC4R cAMP antag – human MC4R cAMP antagonism confirmation; shares compounds with MC4R antag cAMP; MC4R-expressing cells, MTII-stimulated cAMP, TR-FRET; AID 602195; hit rate 27% among 1,600; inhibition, % at 6.5 µM; in the data active = inhibition above about 29%;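 also: 0% = agonist stimulated wells alone and 100% = agonist stimulated wells plus saturating reference antagonist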
* marks the source's active call; other numbers are inactive results; / = not tested or not shown. Hits are enriched below; roughly 4.1% of the tested compounds scored in any of these assays.

SMILES	SMARCA2 activ	MPTP inh	MC4R barr agon	MC4R antag cAMP	ATG4B inh	cAMP nonselect	MC4R cAMP antag
CC(=O)C1=C(C)N(Cc2ccc(F)cc2)C(=S)NC1c1ccc(Br)cc1 (stereo not given)	-4	/	/	/	/	/	/
COC(=O)c1cc([N+](=O)[O-])c(-n2ccnc2)c([N+](=O)[O-])c1	-4	2	0	31*	3	-3	0
CC(C)C(=O)Nc1nnc(CSCc2ccccc2F)s1	-2	1	-2	6	-10	/	/
C=CCN1[C@@H](C)COc2cccc(N3CCSCC3)c2S1(=O)=O	6	/	/	/	/	/	/
Cc1sc2nc(SCC(=O)c3ccc(O)c(O)c3)n(C)c(=O)c2c1C	-7	/	/	/	/	/	/
Cc1cc(O)c(C2=Nc3ccccc3SC(c3ccc(Cl)cc3)C2)c(=O)o1 (stereo not given)	0	-2	-3	31*	-1	3	4
COC(=O)Cn1c(CN2CCN(c3ccc(F)cc3)CC2)nc2c1c(=O)n(C)c(=O)n2C	/	1	1	29*	-1	4	11
COC(=O)[C@]12C[C@H](CC(=O)N3CCCCC3)C(=O)N(CCC3=CCCCC3)C1=C[C@H](C(C)C)O[C@@H]2C1CC1	-2	/	/	/	/	/	/
Cc1c(Cl)cccc1NC(=S)NCCN1CCOCC1	0	0	-1	9	-1	/	/
Cc1[nH]c(C)c(C(=O)/C=C/c2ccc([N+](=O)[O-])cc2)c1C	3	1	-2	31*	0	11	31*
C#CC(=O)N(c1ccc(OC)cc1OC)C(C(=O)NC1CCCC1)c1cccs1 (stereo not given)	-8	-1	9.0*	43*	-1	-38	42*
O=C(NCCc1csc(-c2ccccc2)n1)c1c(F)cccc1Cl	1	0	-2	31*	3	-2	0
C#CCOCCOCCOCCNc1nc(N2CCN(C(=O)CCCCCCCCCCNC(=O)[C@H](CCCCN)n3cc(CCCC(=O)O)nn3)CC2)nc(N2CCN(C(=O)CCCCCCCCCCNC(=O)[C@H](CCCN=C(N)N)n3cc(C[C@@H](C)CC)nn3)CC2)n1	/	-14	-1	4	37	/	/
Cc1ccc(C)c(SCC(=O)NNC(=O)c2ccccc2)c1	-3	-3	0	3	-2	/	/
S=c1[nH]nc(-c2ccccn2)n1/N=C/c1ccc(-c2ccccc2Br)o1	1	-2	-1	94*	-1	58*	126*
CC(OC(=O)c1ccc(S(C)(=O)=O)c([N+](=O)[O-])c1)C(=O)NC1C2CC3CC(C2)CC1C3 (stereo not given)	4	0	-2	29*	/	8	21
CCOC(=O)C(Cc1ccccc1)CP(=O)(OC)[C@@H](C)NC(=O)OCc1ccccc1 (stereo not given in full)	-1	/	/	/	/	/	/
Cc1cc(Sc2nc(N)ncc2[N+](=O)[O-])ncn1	6	2	-2	40*	2	20*	35*
CCCCN(C)C(=O)CSc1nnc(-c2cc(OC)c(OC)c(OC)c2)o1	6	/	/	/	/	/	/
O=C(COC(=O)[C@H](Cc1ccccc1)NC(=O)c1ccco1)NCc1ccccc1	-6	2	-2	29*	-11	7	14
CC(=O)NCC(c1cccs1)S(=O)(=O)c1ccc(F)cc1 (stereo not given)	-1	1	1	33*	-1	5	6
O=C(Nc1ccncc1)c1cc(-c2ccc(Cl)cc2)nc2ccccc12	-3	/	/	/	/	/	/
CCn1c(COc2ccc(C)cc2)nnc1SCC(=O)Nc1ccccc1-c1ccccc1	-4	/	/	/	/	/	/
O=C(/C=C/c1ccc(Cl)cc1)c1ccc([N+](=O)[O-])o1	0	-1	-2	40*	5	9	27
COC(=O)CSc1nc2ccccc2nc1SCC(=O)OC	1	0	1	36*	-4	6	-4
O=C(Nc1ccccc1)N1CCc2c([nH]c3ccccc23)C1C(F)(F)F (stereo not given)	-6	12	1	35*	-11	-3	-3
CN(C)CCOCCOc1ccc(Cl)cc1C(C)(C)C	-2	2	1	6	2	/	/
O=C1CN(C(=O)CSc2nc(-c3ccc(Cl)cc3)cs2)c2ccccc2N1	-2	3	2	31*	-3	-4	-18
